Measurements published in ChEMBL document CHEMBL5143719, “Cosolvent Sites-Based Discovery of Mycobacterium Tuberculosis Protein Kinase G Inhibitors” (J Med Chem, 2022).
Active and inactive are the calls of the source. The calls are words filed in the database; no cut-off is given here.

Assays:
[1] = molecular target: Serine/threonine-protein kinase PknG (Mycobacterium tuberculosis) (UniProt P9WI73); test: Inhibition of full length Mycobacterium tuberculosis protein kinase G at 40 uM using GarA as substrate in presence of ATP relative to control
Chain of Serine/threonine-protein kinase PknG (Mycobacterium tuberculosis) (P9WI73 whole entry): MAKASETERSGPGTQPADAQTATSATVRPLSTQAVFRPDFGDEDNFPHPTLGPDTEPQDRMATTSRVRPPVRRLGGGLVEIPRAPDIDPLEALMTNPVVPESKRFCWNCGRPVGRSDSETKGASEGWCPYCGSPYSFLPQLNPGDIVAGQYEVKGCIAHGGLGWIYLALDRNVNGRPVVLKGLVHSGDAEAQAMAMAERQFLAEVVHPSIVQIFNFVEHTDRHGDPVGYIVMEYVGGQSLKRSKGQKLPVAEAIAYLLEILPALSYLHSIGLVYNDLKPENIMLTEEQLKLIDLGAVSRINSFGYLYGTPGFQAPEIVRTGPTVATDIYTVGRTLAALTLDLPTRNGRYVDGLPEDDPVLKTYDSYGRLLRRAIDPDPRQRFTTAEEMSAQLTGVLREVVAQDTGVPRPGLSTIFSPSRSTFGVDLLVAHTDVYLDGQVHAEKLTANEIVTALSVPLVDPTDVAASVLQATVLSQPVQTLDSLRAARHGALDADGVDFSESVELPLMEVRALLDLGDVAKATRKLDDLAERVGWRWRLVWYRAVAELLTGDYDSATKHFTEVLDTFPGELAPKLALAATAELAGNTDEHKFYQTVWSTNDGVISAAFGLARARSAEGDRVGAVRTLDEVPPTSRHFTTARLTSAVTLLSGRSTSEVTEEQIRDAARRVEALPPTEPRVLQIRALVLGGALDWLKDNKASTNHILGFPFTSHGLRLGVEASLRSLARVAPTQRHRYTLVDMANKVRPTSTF
In short: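 End-point assay with full-length PknG 1 μM, GarA 25 μM and ATP 2 μM, in 25 mM Tris-HCl pH 7.4, 2 mM MnCl2 and 1–2% DMSO. Reactions ran 60 min at 37 °C, after which remaining ATP was read by Kinase-Glo Plus luminescence. Inhibition was referenced to no-compound (DMSO) and no-GarA controls. Duplicates.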

[2] = system: Mycobacterium tuberculosis; test: Antimycobacterial activity against Mycobacterium tuberculosis H37Rv infected in human THP-1 cells assessed as reduction in intracellular survival at 1 to 10 uM measured after 24 to 48 hrs; assay type: functional, organism-based; details: dose 1-10 µM, time 24-48 hrs
In short: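 THP-1 monocytes were differentiated with 10 ng/mL PMA for 48 h and infected with Mtb H37Rv (MOI 10) for 2 h. Cells were washed and cultured without penicillin–streptomycin with compound at 1 and 10 μM for 24 and 48 h. Lysis was in 0.05% Triton X-100; serial dilutions were plated in quadruplicate on 7H10 OADC. CFU were counted after 3 weeks. Welch's ANOVA with Dunnett T3.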

[3] = system: THP-1; test: Cytotoxicity against human THP1 cells assessed as reduction in cell viability at 1 to 10 uM measured for 3 to 48 hrs by trypan blue assay; assay type: toxicity, cell-based; details: thp-1, 10 µM, dose lower 1 µM, time lower 3 hrs, dose upper 10 µM, time upper 48 hrs
In short: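 PMA-differentiated THP-1 macrophages were exposed to compound at 1 and 10 μM for 3, 5, 24 and 48 h. Viability was scored by trypan blue exclusion, in triplicate, as percent of untreated control cells.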

[4] = molecular target: T1, Serine/threonine-protein kinase PknG (Mycobacterium tuberculosis, UniProt P9WI73); test: Binding affinity to full length Mycobacterium tuberculosis protein kinase G expressed in Escherichia coli BL21 assessed as dissociation constant at 21 degreeC by fluorescence spectroscopy based
T1 sequence (P9WI73 whole entry): as above

[5] = molecular target: T1, Serine/threonine-protein kinase PknG; test: Inhibition of full length Mycobacterium tuberculosis protein kinase G using His-tagged GarA as substrate in presence of [gamma32P] ATP measured after 12 to 24 hrs by radiometric kinase assay

## CS(=O)(=O)Nc1ccc(-c2cc(-c3ccccc3)cc(C(N)=O)c2N)cc1
[1]
  inhibition: 50%

## CCN1CCCC1CNC(=O)Nc1sc2c(c1C(N)=O)CCCC2 (configuration not stated)
[2]
  Activity: Active

## CC(C)c1ccc(C(=O)c2c(N)c(C(N)=O)c3ccccn23)cc1
[2]
  Activity: Active
[3]
  Activity: Non-Toxic

## NC(=O)c1c(N)c(C(=O)c2ccccc2)n2ccccc12
[4]
  Kd: 1800 nM

## NC(=O)c1c(N)c(C(=O)c2ccc(F)cc2)n2ccccc12
[2]
  Activity: Active
[3]
  Activity: Non-Toxic

## CCOc1ccc(C(=O)c2c(N)c(C(N)=O)c3ccccn23)cc1
[4]
  Kd: 13000 nM

## NC(=O)c1c(N)c(C(=O)c2ccc(Br)cc2)n2ccccc12
[4]
  Kd: 1300 nM

## NC(=O)c1c(NC(=O)NCC2CCCO2)sc2c1CCCC2 (configuration not stated)
[2]
  Activity: Active

## NC(=O)c1c(NC(=O)C2CC2)sc2c1CCCC2
[5]
  IC50: 900 nM
[2]
  Activity: Active
